Measured values of several laboratories.
Protocols differ between the studies behind these lines.
Target: Serine/threonine-protein kinase ULK2 (ULK2, Homo sapiens, UniProt Q8IYT8)
Sequence (Q8IYT8 1-1036, as in one of the studies): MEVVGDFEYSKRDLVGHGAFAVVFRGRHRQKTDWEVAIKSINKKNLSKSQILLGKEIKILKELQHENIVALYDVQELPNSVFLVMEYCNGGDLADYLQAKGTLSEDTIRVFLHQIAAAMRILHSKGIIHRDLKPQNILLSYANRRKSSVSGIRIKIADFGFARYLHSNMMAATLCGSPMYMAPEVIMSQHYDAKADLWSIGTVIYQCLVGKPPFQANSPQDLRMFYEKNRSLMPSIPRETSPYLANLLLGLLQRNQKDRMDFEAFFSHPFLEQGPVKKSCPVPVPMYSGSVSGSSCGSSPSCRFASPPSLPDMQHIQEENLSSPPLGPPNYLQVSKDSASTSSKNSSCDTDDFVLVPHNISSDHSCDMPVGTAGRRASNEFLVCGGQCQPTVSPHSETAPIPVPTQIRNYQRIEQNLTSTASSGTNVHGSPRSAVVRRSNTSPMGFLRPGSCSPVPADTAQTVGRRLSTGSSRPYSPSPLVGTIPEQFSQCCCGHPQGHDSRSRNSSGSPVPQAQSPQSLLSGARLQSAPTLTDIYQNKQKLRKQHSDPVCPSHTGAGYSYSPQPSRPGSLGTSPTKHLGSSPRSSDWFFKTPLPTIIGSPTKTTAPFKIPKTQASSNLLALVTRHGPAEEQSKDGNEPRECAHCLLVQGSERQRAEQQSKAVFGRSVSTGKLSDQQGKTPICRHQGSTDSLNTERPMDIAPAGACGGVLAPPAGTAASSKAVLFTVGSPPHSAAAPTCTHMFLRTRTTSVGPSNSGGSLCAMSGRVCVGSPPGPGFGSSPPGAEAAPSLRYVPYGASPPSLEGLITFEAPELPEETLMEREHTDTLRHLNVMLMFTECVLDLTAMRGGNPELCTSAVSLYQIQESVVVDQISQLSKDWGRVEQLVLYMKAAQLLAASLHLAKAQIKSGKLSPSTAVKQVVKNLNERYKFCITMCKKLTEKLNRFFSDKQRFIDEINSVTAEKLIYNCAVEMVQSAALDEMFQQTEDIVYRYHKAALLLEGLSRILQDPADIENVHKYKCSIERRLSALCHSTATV

Compound | observed | action | technique | cell line | tested at | quantity | value
Cc1ccc(C(=O)NCc2ccsc2)cc1C#Cc1cn(C(C)C)c2ncnc(N)c12 | enzyme activity | inhibitor | – | – | 1 µM | activity vs control | 92%
CN(C(=O)c1ccccc1)c1cc(N(C)c2ccc3c(c2)CCc2ccc(C(=O)NCCN4CCOCC4)cc2C3=O)ccc1F | cell-free assay | – | competition with immobilised ligand | – | 1 µM | remaining binding | 100%
COc1cc2c(Nc3ccc(Br)cc3F)ncnc2cc1OCC1CCN(C)CC1 | cell-free assay | – | – | – | 0.5 µM | remaining signal | 108%
CC(C)(O)[C@H]1CC[C@H](Nc2ccc3ncc(-c4cccc(C(F)(F)F)c4)n3n2)CC1 | enzyme activity | inhibitor | – | – | 1 µM | remaining activity | 97.9%
N#CCCc1ccc2c(c1)-c1[nH]c3ccc([N+](=O)[O-])cc3c1CC(=O)N2 | cell-free assay | – | – | – | 0.5 µM | remaining signal | 73.1%
O=C(NCc1ncc(C(F)(F)F)cc1Cl)c1ccc2c(c1)C1(CCS(=O)(=O)CC1)[C@H](C1CC1)N2S(=O)(=O)c1ccc(F)cc1 | cell-free assay | – | competition with immobilised ligand | – | 1 µM | remaining binding | 58%
CCN1CCN(Cc2ccc(NC(=O)c3ccc(C)c(Oc4ccnc5[nH]ccc45)c3)cc2C(F)(F)F)CC1 | target engagement in cells | inhibitor | chemoproteomics | Huh-7 | 1 µM | inhibition | -16.6%
Nc1ncnc2occ(-c3ccc(NC(=O)Nc4cc(C(F)(F)F)ccc4F)cc3)c12 | cell-free assay | inhibitor | – | – | 20 µM | remaining signal | 8.8%
C[S+]([O-])c1ccc(-c2nc(-c3ccncc3)c(-c3ccc(F)cc3)[nH]2)cc1 (stereo not shown) | cell-free assay | – | – | – | 0.5 µM | remaining signal | 83.5%
Cc1sc(C(=O)NC2COC2)cc1-n1cc(NC(=O)Nc2c(F)cccc2Cl)cn1 | enzyme activity | inhibitor | – | – | 10 µM | remaining activity | 74.9%
CCCCN(CCCC)C(=O)CN1C[C@@H](c2cc(OC)c3c(c2)OCO3)[C@H](C(=O)O)[C@H]1CC(C)(C)CCC | cell-free assay | – | competition with immobilised ligand | – | 1 µM | remaining binding | 89.2%
COc1cc(Cl)c(C(=O)N[C@@H](CN[C@H]2CC[C@@H](N)CC2)Cc2ccc(C#N)cc2)cc1-c1ccc(CN[C@H](C)c2ccc(C)cc2)o1 | enzyme activity | inhibitor | – | – | 1 µM | remaining activity | 94%
CNC(=O)Nc1ccc2c(c1)[C@@]1(CC2)OC(=O)N(CC(=O)N(Cc2ccc(F)cc2)[C@@H](C)C(F)(F)F)C1=O | cell-free assay | – | competition with immobilised ligand | – | 1 µM | remaining binding | 100%
CN1CC(Oc2cnc(C#N)cc2-c2ccn3nc(NC(=O)C4CC4)cc3c2)C1 | enzyme activity | inhibitor | – | – | 1 µM | inhibition | 8%
Cc1nc(C2CCN(C(=O)c3ccc(OC(F)(F)F)cc3N)CC2)c2ncc(N3CCN(C)CC3)cc2n1 | cell-free assay | – | competition with immobilised ligand | – | 1 µM | remaining binding | 100%
CCCS(=O)(=O)Nc1ccc(F)c(C(=O)c2c[nH]c3ncc(-c4ccc(Cl)cc4)cc23)c1F | enzyme activity | inhibitor | – | – | 1 µM | inhibition | < 10%
CS(=O)(=O)Nc1cccc(-c2csc(NC(=O)CSc3nc4nccnc4c(=O)n3CCc3ccccc3)n2)c1 | enzyme activity | inhibitor | – | – | 10 µM | inhibition | -2%
Nc1c(C(=O)NCc2ccc(C(=O)NCCCC3CCCCC3)cc2)cnn1-c1ccccc1 | cell-free assay | – | competition with immobilised ligand | – | 0.1 µM | remaining binding | 100%
O=C(Nc1cnn(-c2csc(C(=O)NC3COC3)c2)c1)Nc1ccccc1Cl | enzyme activity | inhibitor | – | – | 5 µM | remaining activity | 196%
CCCOc1ccc(OC)c(F)c1C(=O)c1ccc(C(=O)N[C@@H]2CNC[C@H]2NC(=O)c2ccc3[nH]ncc3c2)cc1 | enzyme activity | inhibitor | – | – | 10 µM | remaining activity | 101%
N#Cc1ccc(Nc2ccc3[nH]c(=O)[nH]c3c2)c(Cl)c1 | cell-free assay | – | competition with immobilised ligand | – | 1 µM | remaining binding | 99%
FC(F)(F)Oc1cccc(-c2cnc3ccc(-c4ccncc4)nn23)c1 | enzyme activity | inhibitor | radiometric | – | 1 µM | activity vs control | 110%
